Test [1] relates to Plasmodium falciparum. The test is described as follows: Antimalarial activity against chloroquine-resistant Plasmodium falciparum FcB1 after 24 hrs. The test is classed as functional, organism-based. Particulars: FcB1, 24 h. The procedure, abridged:
(§1)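 Asynchronous P. falciparum cultures in human erythrocytes (1% parasitemia, 1% final hematocrit) exposed to serially diluted compounds (DMSO stock, final DMSO ≤0.1%) for 24 h at 37 °C, then 0.5 µCi [3H]hypoxanthine per well added for a further 24 h. Growth inhibition from incorporated radioactivity versus drug-free control on the same plate; IC50 from concentration-response curve, means ± standard deviations of several independent experiments.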

The target of test [2] is T1, Histidine-rich protein PFHRP-II (Plasmodium falciparum) (UniProt P05227).
T1 sequence (whole entry): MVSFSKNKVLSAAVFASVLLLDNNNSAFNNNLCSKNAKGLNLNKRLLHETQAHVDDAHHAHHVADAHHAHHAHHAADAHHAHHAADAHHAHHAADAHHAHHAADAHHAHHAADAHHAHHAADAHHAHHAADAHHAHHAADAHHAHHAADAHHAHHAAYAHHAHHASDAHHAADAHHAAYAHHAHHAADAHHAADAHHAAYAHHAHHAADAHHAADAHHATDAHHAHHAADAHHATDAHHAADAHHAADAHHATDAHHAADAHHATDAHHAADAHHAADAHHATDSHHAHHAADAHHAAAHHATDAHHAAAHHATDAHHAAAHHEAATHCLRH
The test is described as follows: Inhibition of beta-hematin formation at 5 mM. It is filed as functional.

Test [3] concerns the target T2, Histidine-rich protein PFHRP-II (Plasmodium falciparum, UniProt P05227).
T2 sequence (P05227 whole entry): T1 sequence (whole entry)
Description: Inhibition of beta-hematin formation. It is filed as functional.

For test [4], the target named is T1, Histidine-rich protein PFHRP-II (Plasmodium falciparum). The test is described as follows: Relative chloroquine IC50 for beta-hematin formation. It is filed as functional.
Test [5] has as its system Plasmodium falciparum. The test is described as follows: Antimalarial activity against chloroquine-sensitive Plasmodium falciparum Thai after 24 hrs. The test is classed as functional, organism-based. The procedure, abridged: as §1
The next test relates to MRC5. The test is described as follows: Cytotoxicity against human MRC5 cells. The test is classed as cell-based.
A short description of test [6]: Selectivity index, IC50 for MRC5 cells to IC50 for chloroquine-resistant Plasmodium falciparum FcB1. It is filed as functional. The procedure, abridged: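 Ratio of IC50 on MRC-5 human diploid embryonic lung cells to IC50 on FcB1 parasites, the latter from the 24 h drug plus 24 h [3H]hypoxanthine incorporation assay.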
A short description of test [7]: Resistance index, IC50 for chloroquine-resistant Plasmodium falciparum FcB1 to chloroquine-sensitive Plasmodium falciparum Thai. It is filed as functional. The procedure, abridged:
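Ratio of IC50 values between the sensitive Thai and resistant FcB1 strains, each from the [3H]hypoxanthine incorporation assay (24 h drug exposure then 24 h label, asynchronous cultures, 1% parasitemia, 1% hematocrit).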

Test [8] concerns the target T1, Histidine-rich protein PFHRP-II (Plasmodium falciparum). Description: Inhibition of beta-hematin formation at 10 mM. The test is classed as functional.
The target is the same in test [9]. Description: Inhibition of beta-hematin formation at 4.2 mM. The test is classed as functional.
For test [10] the target is unchanged. Description: Inhibition of beta-hematin formation at 8.4. The test is classed as functional. Particulars: concentration not given here.
For test [11] the target is unchanged. Description: Inhibition of beta-hematin formation at 1 to 20 mM. The test is classed as functional.
Test [12] shares this target. The test is described as follows: Inhibition of beta-hematin formation at 5.7 mM. It is filed as functional.
Test [13] has the same target. The test is described as follows: Inhibition of beta-hematin formation at 11.4 mM. It is filed as functional.

A value given as a limit tells only on which side of the number the result lay.

Take `C[C@H]1[C@H](C)CC[C@]2(C(=O)O)CC[C@]3(C)C(=CC[C@@H]4[C@@]5(C)CC[C@H](O)C(C)(C)[C@@H]5CC[C@]43C)[C@H]12` [URSOLIC ACID]: the IC50 (commonly the concentration that inhibits the measured activity by half) was 52.9 µM with Plasmodium falciparum [1] and above 20000 µM in test [3]. Besides, the inhibition – broadly, the percentage by which the read-out fell short of the control – in [2] amounted to 17.9%. In addition, the Ratio IC50 in [4] was above 3.4.
Take `CC(=O)O[C@H]1CC[C@]2(C)[C@H]3CC=C4[C@@H]5[C@@H](C)[C@H](C)CC[C@]5(C(=O)NCCCN5CCN(CCCNCc6ccc(O)cc6)CC5)CC[C@@]4(C)[C@]3(C)CC[C@H]2C1(C)C`: the figures for the IC50 in the test on Plasmodium falciparum [1], in the test with Plasmodium falciparum [5] and with MRC5 were 0.08 µM, 0.18 µM and 2.1 µM, respectively. The Selectivity index in test [6] was 27. Moreover, in [7], the Ratio is 0.43.
In the case of `CCCCCCCN(CCCCCCC)CCCN1CCN(CCCNC(=O)[C@]23CC[C@@H](C)[C@H](C)[C@H]2C2=CC[C@@H]4[C@@]5(C)CC[C@H](OC(C)=O)C(C)(C)[C@@H]5CC[C@@]4(C)[C@]2(C)CC3)CC1`, 41.8 µM corresponded to half-maximal inhibition with Plasmodium falciparum [1] (IC50).
The same measure, in the same setting: in the case of `CC(=O)O[C@H]1CC[C@]2(C)[C@H]3CC=C4[C@@H]5[C@@H](C)[C@H](C)CC[C@]5(C(=O)NCCCN5CCN(CCCN(Cc6ccc(Br)cc6)Cc6ccc(Br)cc6)CC5)CC[C@@]4(C)[C@]3(C)CC[C@H]2C1(C)C` it was above 100 µM.
For `CCN(CC)CCCC(C)Nc1ccnc2cc(Cl)ccc12` (stereo unspecified), the inhibition in test [2] amounted to 36.9%; in [8], 97.4%.
The compound `CC(=O)O[C@H]1CC[C@]2(C)[C@H]3CC=C4[C@@H]5[C@@H](C)[C@H](C)CC[C@]5(C(=O)NCCCN5CCN(CCCN(CC(C)C)CC(C)C)CC5)CC[C@@]4(C)[C@]3(C)CC[C@H]2C1(C)C` yielded an IC50 in the test with Plasmodium falciparum [1] of 18.8 µM.
For the compound `CCCN(CCC)CCCN1CCN(CCCNC(=O)[C@]23CC[C@@H](C)[C@H](C)[C@H]2C2=CC[C@@H]4[C@@]5(C)CC[C@H](OC(C)=O)C(C)(C)[C@@H]5CC[C@@]4(C)[C@]2(C)CC3)CC1`, the values for the IC50 in the test on Plasmodium falciparum [1], with Plasmodium falciparum [5] and in the test with MRC5 were 0.8 µM, 1 µM and 1.96 µM, respectively. In test [6], the Selectivity index was determined as 2.5. For the same compound, in test [7], the Ratio is 0.79.
In the test with Plasmodium falciparum [1], `CCCCN(CCCC)CCCN1CCN(CCCNC(=O)[C@]23CC[C@@H](C)[C@H](C)[C@H]2C2=CC[C@@H]4[C@@]5(C)CC[C@H](OC(C)=O)C(C)(C)[C@@H]5CC[C@@]4(C)[C@]2(C)CC3)CC1` gave a half-inhibitory concentration (IC50) of 1 µM.
On to `CC(=O)O[C@H]1CC[C@]2(C)[C@H]3CC=C4[C@@H]5[C@@H](C)[C@H](C)CC[C@]5(C(=O)NCCCN5CCN(CCCN(CC6CC6)CC6CC6)CC5)CC[C@@]4(C)[C@]3(C)CC[C@H]2C1(C)C`, for which the concentration for half-maximal inhibition (IC50) with Plasmodium falciparum [1] turned out to be 0.49 µM; in the test on Plasmodium falciparum [5], 0.95 µM; with MRC5 it was 2.53 µM. This compound also displayed a Selectivity index in [6] of 5.1. In test [7], the Ratio amounted to 0.51.
Take `CC(=O)O[C@H]1CC[C@]2(C)[C@H]3CC=C4[C@@H]5[C@@H](C)[C@H](C)CC[C@]5(C(=O)NCCCN5CCN(CCCN)CC5)CC[C@@]4(C)[C@]3(C)CC[C@H]2C1(C)C`: the half-inhibitory concentration (IC50) in the test with Plasmodium falciparum [1] was 0.17 µM; in the test with Plasmodium falciparum [5] it was 0.46 µM; in the test with MRC5, 1.61 µM; in test [3], above 20000 µM. The same compound returned a Selectivity index in test [6] of 9.6. Besides, the Ratio in [7] was determined as 0.37. In addition, the inhibition in test [2] stood at 12.9%; in test [8], 24.6%. Moreover, the Ratio IC50 in [4] was above 3.4.
In the test on Plasmodium falciparum [1], `C[C@H]1[C@H](C)CC[C@]2(C(=O)NCCCN3CCN(CCCN)CC3)CC[C@]3(C)C(=CC[C@@H]4[C@@]5(C)CC[C@H](O)C(C)(C)[C@@H]5CC[C@]43C)[C@H]12` displayed an IC50 of 0.32 µM.
Same read-out and setting: in the case of `CC(=O)O[C@H]1CC[C@]2(C)[C@H]3CC=C4[C@@H]5[C@@H](C)[C@H](C)CC[C@]5(C(=O)NCCCN5CCN(CCCN(Cc6ccc(Cl)cc6)Cc6ccc(Cl)cc6)CC5)CC[C@@]4(C)[C@]3(C)CC[C@H]2C1(C)C` it was 46 µM.
For `CC(=O)O[C@H]1CC[C@]2(C)[C@H]3CC=C4[C@@H]5[C@@H](C)[C@H](C)CC[C@]5(C(=O)NCCCN5CCN(CCCN(Cc6ccc(O)cc6)Cc6ccc(O)cc6)CC5)CC[C@@]4(C)[C@]3(C)CC[C@H]2C1(C)C`, the half-inhibitory concentration (IC50) was found to be 0.16 µM in the test on Plasmodium falciparum [1], 0.35 µM in the test with Plasmodium falciparum [5], 1.57 µM with MRC5 and 5250 µM in [3]. This compound also gave a Selectivity index in test [6] of 9.7. Also, the Ratio in test [7] was 0.46. Also, the inhibition is 39.6% in test [9] and 82.2% in [10]. The Ratio IC50 in test [4] is 0.89.
Compound `COc1ccc(CN(CCCN2CCN(CCCNC(=O)[C@]34CC[C@@H](C)[C@H](C)[C@H]3C3=CC[C@@H]5[C@@]6(C)CC[C@H](OC(C)=O)C(C)(C)[C@@H]6CC[C@@]5(C)[C@]3(C)CC4)CC2)Cc2ccc(OC)cc2)cc1` registered an IC50 with Plasmodium falciparum [1] of 6.5 µM.
The same measure, in the same setting: in the case of `CC(=O)O[C@H]1CC[C@]2(C)[C@H]3CC=C4[C@@H]5[C@@H](C)[C@H](C)CC[C@]5(C(=O)NCCCN5CCN(CCCN(Cc6ccccc6)Cc6ccccc6)CC5)CC[C@@]4(C)[C@]3(C)CC[C@H]2C1(C)C` it was 21.1 µM.
Still for that read-out and setting: then `CC(=O)O[C@H]1CC[C@]2(C)[C@H]3CC=C4[C@@H]5[C@@H](C)[C@H](C)CC[C@]5(C(=O)NCCCN5CCN(CCCN(CC6CCCCC6)CC6CCCCC6)CC5)CC[C@@]4(C)[C@]3(C)CC[C@H]2C1(C)C`, with above 100 µM; and `CC(=O)O[C@H]1CC[C@]2(C)[C@H]3CC=C4[C@@H]5[C@@H](C)[C@H](C)CC[C@]5(C(=O)NCCCN5CCN(CCCN(Cc6ccc(F)cc6)Cc6ccc(F)cc6)CC5)CC[C@@]4(C)[C@]3(C)CC[C@H]2C1(C)C`, with 20.3 µM; and `CC(=O)O[C@H]1CC[C@]2(C)[C@H]3CC=C4[C@@H]5[C@@H](C)[C@H](C)CC[C@]5(C(=O)NCCCN5CCN(CCCN(CCCc6ccccc6)CCCc6ccccc6)CC5)CC[C@@]4(C)[C@]3(C)CC[C@H]2C1(C)C`, with 8.06 µM.
For `CC(=O)O[C@H]1CC[C@]2(C)[C@H]3CC=C4[C@@H]5[C@@H](C)[C@H](C)CC[C@]5(C(=O)O)CC[C@@]4(C)[C@]3(C)CC[C@H]2C1(C)C` [O-ACETYLURSOLIC ACID], the IC50 with Plasmodium falciparum [1] was 24.9 µM. Moreover, in test [11], the inhibition amounted to 0%.
As to `CC(=O)O[C@H]1CC[C@]2(C)[C@H]3CC=C4[C@@H]5[C@@H](C)[C@H](C)CC[C@]5(C(=O)NCCCN5CCN(CCCN(Cc6ccc([N+](=O)[O-])cc6)Cc6ccc([N+](=O)[O-])cc6)CC5)CC[C@@]4(C)[C@]3(C)CC[C@H]2C1(C)C`, the half-maximal inhibitory concentration (IC50) was 3.57 µM in the test on Plasmodium falciparum [1], 3.05 µM in the test with Plasmodium falciparum [5], 18.3 µM in the test on MRC5 and above 20000 µM in test [3]. For the same compound, the Selectivity index in test [6] came out at 5.1. The Ratio in test [7] is 1.17. The figures for the inhibition in test [12] and in test [13] were 3.6% and 18.6%, respectively. Further, the Ratio IC50 in test [4] is above 3.4.
Consider `CC(=O)O[C@H]1CC[C@]2(C)[C@H]3CC=C4[C@@H]5[C@@H](C)[C@H](C)CC[C@]5(C(=O)NCCCN5CCN(CCCNCc6ccc([N+](=O)[O-])cc6)CC5)CC[C@@]4(C)[C@]3(C)CC[C@H]2C1(C)C`, for which the concentration for half-maximal inhibition (IC50) in the test on Plasmodium falciparum [1] is 1.04 µM; in the test with Plasmodium falciparum [5], 0.98 µM; in the test with MRC5, 5.39 µM. Further, the Selectivity index in [6] was found to be 5.2. In addition, in test [7], the Ratio is 1.06.

The values above are taken from ChEMBL document CHEMBL1143174, “Pharmacomodulation on the 3-acetylursolic acid skeleton: Design, synthesis, and biological evaluation of novel N-{3-[4-(3-aminopropyl)piperazinyl]propyl}-3-O-acetylursolamide derivatives as antimalarial agents” (Bioorg Med Chem, 2008).
